SMILES strings stand for the structures. ≈ marks a conversion by molar mass, not a printed value. Bounds are passed on as bounds.

Assay [1] can be described thus: Induction of apoptosis in human HepG2 cells assessed as viable cells at 2 times antiproliferative IC50 after 48 hrs by Annexin-V FITC/propidium iodide staining based fluorescence microscopic method (reference value: 94.2%). Type of assay: functional.
Assay [2] can be described thus: Growth inhibition of human CFPAC-1 cells after 72 hrs by MTT assay. The settings on record: CFPAC-1, 72 h. Type of assay: functional, cell-based. The gist of the method:
(§1)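 Monolayers in DMEM with 10% FBS, 2 mM L-glutamine and penicillin/streptomycin, 37 °C, 5% CO2; 5000 cells/well seeded day 0. Compounds added as five 10-fold dilutions (0.01–100 µM), DMSO ≤0.1%, for 72 h. MTT absorbance converted to percentage growth (NIH formulas); IC50 by linear regression between bracketing concentrations, highest concentration reported with ">" when not reached. Quadruplicate points, three experiments.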
On the technique in general: Formazan colour is commonly taken as a measure of viable cells.

In a further assay the test system is HepG2. Nature of the assay: Selectivity index, ratio of IC50 for […] cells to IC50 for human HepG2 cells. Type of assay: functional.
Assay [3] can be described thus: Growth inhibition of human SW620 cells after 72 hrs by MTT assay. Type of assay: functional, cell-based. The note with it: SW-620, 72 h. The gist of the method: as §1
Assay [4] in a line: Growth inhibition of human A549 cells after 72 hrs by MTT assay. Type of assay: functional, cell-based. The settings on record: A549, 72 h. The gist of the method: as §1
Assay [5] in a line: Growth inhibition of human HepG2 cells after 72 hrs by MTT assay. Type of assay: functional, cell-based. The note with it: HepG2, 72 h. The gist of the method: as §1
Assay [6] can be described thus: Growth inhibition of human HeLa cells after 72 hrs by MTT assay. Type of assay: functional, cell-based. The gist of the method: as §1
Assay [7] is described as follows: Induction of apoptosis in human HepG2 cells assessed as early apoptotic cells at 2 times antiproliferative IC50 after 48 hrs by Annexin-V FITC/propidium iodide staining based fluorescence microscopic method (reference value: 0.6%). Type of assay: functional.
Assay [8] in a line: Induction of apoptosis in human HepG2 cells assessed as late apoptotic cells at 2 times antiproliferative IC50 after 48 hrs by Annexin-V FITC/propidium iodide staining based fluorescence microscopic method (reference value: 0%). Type of assay: functional.
A short description of assay [9]: Induction of apoptosis in human HepG2 cells assessed as secondary necrotic cells at 2 times antiproliferative IC50 after 48 hrs by Annexin-V FITC/propidium iodide staining based fluorescence microscopic method (reference value: 5.2%). Type of assay: functional.
The next assay deals with A549. Nature of the assay: Selectivity index, ratio of IC50 for […] cells to IC50 for human A549 cells. Type of assay: functional.
The next assay has as its system Escherichia coli. Nature of the assay: Antibacterial activity against Escherichia coli ATCC 25925 after 16 to 20 hrs by broth microdilution method. Type of assay: functional. The note with it: read-out: MIC=>80. The gist of the method:
(§2)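 Broth microdilution per CLSI in cation (Ca2+, Mg2+)-adjusted Mueller-Hinton broth; compounds in serial two-fold dilutions, 256–0.25 µg/mL; direct colony suspension inoculum, final 5 x 10^5 CFU/mL; 35 ± 2 °C, 16–20 h, ambient air. MIC is the lowest concentration completely inhibiting visible growth versus growth control; with trailing, endpoint read at ≥80% growth reduction. E. coli ATCC 25922 and P. aeruginosa ATCC 27853 served as QC.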

A further assay relates to Pseudomonas aeruginosa. Nature of the assay: Antibacterial activity against Pseudomonas aeruginosa ATCC 27853 after 16 to 20 hrs by broth microdilution method. Type of assay: functional. The gist of the method:
as §2

The test system of the next assay is Klebsiella pneumoniae. Briefly: Antibacterial activity against ESBL-producing Klebsiella pneumoniae ATCC 27736 after 16 to 20 hrs by broth microdilution method. Type of assay: functional. The gist of the method: as §2
A further assay deals with Enterococcus faecalis. Nature of the assay: Antibacterial activity against Enterococcus faecalis after 16 to 20 hrs by broth microdilution method. Type of assay: functional. The gist of the method:
as §2
A general note: Broth dilution looks for growth in wells or tubes with falling amounts of substance.

A further assay deals with Acinetobacter baumannii. Nature of the assay: Antibacterial activity against Acinetobacter baumannii ATCC 19606 after 16 to 20 hrs by broth microdilution method. Type of assay: functional. The gist of the method: as §2
For a further assay, the system named is Staphylococcus aureus. Briefly: Antibacterial activity against Staphylococcus aureus ATCC 25923 after 16 to 20 hrs by broth microdilution method. Type of assay: functional. The gist of the method:
as §2

Assay [10] in a line: Growth inhibition of human WI38 cells after 72 hrs by MTT assay. Type of assay: cell-based. The note with it: WI-38, 72 h. The gist of the method: as §1

As usually defined, the IC50 is the concentration that inhibits the measured activity by half. A low value points to greater potency. For the molecule `O=c1cc(Cn2cc(Cn3ccc4cc(I)ccc43)nn2)c2ccc(O)cc2o1`, the Activity in [1] was 85%; in [7], 5.8%; in assay [8], 9.2%; in assay [9] it was 0%. Moreover, the half-inhibitory concentration (IC50) in assay [2] stood at 29.9 µM; in assay [3], 34.3 µM; in assay [4], 28.6 µM; in assay [5], 8.57 µM; in assay [6], 14.2 µM. Besides, the “Ratio IC50” value in the assay on HepG2 turned out to be 3.

As for `O=c1cc(Cn2cc(CCc3ccccc3)nn2)c2ccc(O)cc2o1`, the 50% inhibitory concentration (IC50) in assay [2] was more than 100 µM; in assay [3], 84.4 µM; in assay [4] it was 24.8 µM; in assay [5], 50.5 µM; in assay [6] it was 35.1 µM. For the same molecule, the “Ratio IC50” value in the assay with A549 is more than 4.

What is called MIC is the least concentration at which growth counts as inhibited. A word on the MIC80: it is an inhibitory concentration at the 80% level, which refers to growth in some studies and to a panel of isolates in others. Low values mean greater potency, high ones weaker potency. For `O=c1cc(Cn2cc(CNS(=O)(=O)c3ccc(F)cc3)nn2)c2ccc(O)cc2o1`, the minimal inhibitory concentration (MIC) with Escherichia coli is more than 256 µg/mL. Further, the MIC80 against Pseudomonas aeruginosa is more than 256 µg/mL; with Klebsiella pneumoniae, more than 256 µg/mL; against Enterococcus faecalis, 64 µg/mL (≈ 149 µM); in the assay on Acinetobacter baumannii, more than 256 µg/mL; in the assay with Staphylococcus aureus it was more than 256 µg/mL. In addition, the concentration for half-maximal inhibition (IC50) in assay [2] is more than 100 µM; in assay [3], more than 100 µM; in assay [4] it was 88.5 µM; in assay [5], 76.7 µM; in assay [10] it was 24.9 µM; in [6], more than 100 µM.

Take `Cc1ccc(S(=O)(=O)NCc2cn(Cc3cc(=O)oc4cc(O)ccc34)nn2)cc1`: in the assay with Escherichia coli, the MIC is more than 256 µg/mL. Further, the MIC80 was more than 256 µg/mL against Pseudomonas aeruginosa; more than 256 µg/mL in the assay with Klebsiella pneumoniae; 64 µg/mL (≈ 150 µM) in the assay on Enterococcus faecalis; more than 256 µg/mL in the assay with Acinetobacter baumannii; 256 µg/mL (≈ 600 µM) against Staphylococcus aureus. Also, the 50% inhibitory concentration (IC50) came out at 68.9 µM in [2]; 92.2 µM in [3]; 46.4 µM in assay [4]; 29.8 µM in assay [5]; 0.03 µM in [10]; 55.7 µM in [6].

Regarding `O=c1cc(Cn2cc(CNS(=O)(=O)c3ccc([N+](=O)[O-])cc3)nn2)c2ccc(O)cc2o1`, in the assay on Escherichia coli, the minimal inhibitory concentration (MIC) was more than 256 µg/mL. Further, the MIC80 was more than 256 µg/mL in the assay with Pseudomonas aeruginosa; more than 256 µg/mL in the assay on Klebsiella pneumoniae; 256 µg/mL (≈ 560 µM) in the assay on Enterococcus faecalis; more than 256 µg/mL with Acinetobacter baumannii; more than 256 µg/mL in the assay on Staphylococcus aureus. Besides, the IC50 was more than 100 µM in assay [2]; more than 100 µM in assay [3]; more than 100 µM in assay [4]; more than 100 µM in assay [5]; less than 0.01 µM in [10]; more than 100 µM in assay [6].

With `CCCCCCCCc1cn(Cc2cc(=O)oc3cc(O)ccc23)nn1`, the MIC in the assay with Escherichia coli was more than 256 µg/mL. The MIC80 in the assay on Pseudomonas aeruginosa is more than 256 µg/mL; in the assay on Klebsiella pneumoniae it was more than 256 µg/mL; in the assay with Enterococcus faecalis it was 256 µg/mL (≈ 720 µM); against Acinetobacter baumannii, more than 256 µg/mL; with Staphylococcus aureus it was more than 256 µg/mL. The IC50 turned out to be 62.6 µM in [2]; 50.9 µM in [3]; 46 µM in assay [4]; 34.2 µM in assay [5]; 43.4 µM in assay [10]; 35.1 µM in assay [6].

Turning to `O=c1cc(Cn2cc(-c3cc(F)cc(F)c3)nn2)c2ccc(O)cc2o1`, the IC50 in assay [2] was more than 100 µM; in [3], 66.7 µM; in assay [4] it was 21.1 µM; in assay [5], 38.9 µM; in [6], 27.6 µM. Further, in the assay on A549, the “Ratio IC50” value is on record as more than 4.

The values are drawn from ChEMBL document CHEMBL3875169, “Synthesis, in vitro anticancer and antibacterial activities and in silico studies of new 4-substituted 1,2,3-triazole-coumarin hybrids” (Eur J Med Chem, 2016).
